Measurements published in ChEMBL document CHEMBL1147141, “Potent nonpeptide antagonists of the bradykinin B1 receptor: structure-activity relationship studies with novel diaminochroman carboxamides” (J Med Chem, 2007).

Tests used:
[1] = target: T1, B1 bradykinin receptor (Oryctolagus cuniculus, UniProt P48748); assay: Antagonist activity at rabbit bradykinin B1 receptor; assay type: functional
T1 sequence (P48748 whole entry): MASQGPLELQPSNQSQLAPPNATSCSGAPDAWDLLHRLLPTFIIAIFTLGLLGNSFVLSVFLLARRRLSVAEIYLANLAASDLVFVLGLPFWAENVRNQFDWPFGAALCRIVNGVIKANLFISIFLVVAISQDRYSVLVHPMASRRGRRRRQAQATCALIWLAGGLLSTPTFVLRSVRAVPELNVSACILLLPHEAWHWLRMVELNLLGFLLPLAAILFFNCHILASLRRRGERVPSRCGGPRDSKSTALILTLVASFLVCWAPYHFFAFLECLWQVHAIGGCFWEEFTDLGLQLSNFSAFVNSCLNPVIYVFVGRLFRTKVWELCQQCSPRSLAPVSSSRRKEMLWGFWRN

[2] = target: T2, B1 bradykinin receptor (Rattus norvegicus, UniProt P97583); assay: Antagonist activity at rat bradykinin B1 receptor; assay type: functional
T2 sequence (P97583 whole entry): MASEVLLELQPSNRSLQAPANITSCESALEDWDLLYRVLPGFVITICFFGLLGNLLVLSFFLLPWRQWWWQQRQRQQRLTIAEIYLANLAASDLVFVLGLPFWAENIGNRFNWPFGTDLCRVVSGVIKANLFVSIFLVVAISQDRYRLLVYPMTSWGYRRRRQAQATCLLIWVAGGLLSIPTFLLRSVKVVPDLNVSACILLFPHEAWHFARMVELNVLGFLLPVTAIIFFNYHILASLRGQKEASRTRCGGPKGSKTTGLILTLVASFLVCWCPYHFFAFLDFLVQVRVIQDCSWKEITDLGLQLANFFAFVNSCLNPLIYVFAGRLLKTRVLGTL

[3] = Half life in Sprague-Dawley rat at 1 mg/kg, iv; assay type: ADME, organism-based; set-up: dose 1 mg/kg, route intravenous; settings: in vivo
How it was run: (§1)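 Male Sprague-Dawley rats (225-280 g) with femoral and jugular vein cannulae were fasted overnight. They received an i.v. bolus of 1 mg/kg in 100% DMSO, prepared on the dosing day, n = 3. Blood was drawn via jugular cannula over 6 or 8 h into heparin. Plasma was acetonitrile-precipitated and measured by LC-MS/MS (positive MRM). Parameters were noncompartmental and reported with SEM.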

[4] = Clearance in Sprague-Dawley rat at 1 mg/kg, iv; assay type: ADME, organism-based; set-up: dose 1 mg/kg, route intravenous; settings: in vivo; how it was run: as §1
[5] = Volume of distribution at steady state in Sprague-Dawley rat at 1 mg/kg, iv; assay type: ADME, organism-based; set-up: dose 1 mg/kg, route intravenous; settings: in vivo, read-out: Vss; how it was run: as §1
[6] = Oral bioavailability in Sprague-Dawley rat at 10 mg/kg, po; assay type: ADME, organism-based; settings: in vivo
How it was run: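 Male Sprague-Dawley rats (225-280 g), cannulated and fasted overnight, were dosed by oral gavage at 10 mg/kg in 1% Tween 80, 2% HPMC, prepared 24-48 h before dosing, n = 3. Jugular blood was sampled over 6 or 8 h. Plasma was analysed by LC-MS/MS and parameters derived noncompartmentally.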

[7] = Metabolic stability in rat liver microsomes; assay type: ADME, Microsome; settings: read-out: Stability
[8] = test system: Oryctolagus cuniculus; assay: Reduction of DAK10-induced hypotension in subcutaneously dosed New Zealand rabbit blood pressure model; assay type: functional, organism-based
How it was run: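 New Zealand white rabbits (2.0-3.0 kg, n = 1/dose) were given LPS 25 µg/kg i.v. 5 h before the study to induce B1 receptors. Under anesthesia, both carotids were catheterized to record mean arterial pressure and to give DAK. Baseline was set by two i.v. bolus injections of 1 µg DAK. Antagonist was then given s.c. (1, 2, 4, 10 or 20 mpk). At 30 and 75 min, blood was drawn for plasma levels and the DAK response was re-measured, expressed as % hypotensive response.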

[9] = test system: Oryctolagus cuniculus; assay: Antinociceptive effect in subcutaneously dosed New Zealand rabbit assessed as reversal of carrageenan-induced hyperalgesia administered 2 hrs after carrageenan challenge; assay type: functional, organism-based
How it was run: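 Male New Zealand white rabbits (500-700 g), right hind paw injected with lambda carrageenan (3% in saline, 200 µL). Three punctate mechanical withdrawal readings were taken before and at 3 h post-carrageenan. Antagonist was given s.c. at 1 mL/kg, at 2 h (20% Captisol vehicle) or 2.5 h (PBS vehicle, peptide) post-carrageenan. Post minus pre threshold gave a difference score, converted to %MPE with the vehicle group as Emin and 0 as Emax. Analysed by one-factor ANOVA and Dunnett's test.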

[10] = Oral bioavailability in Sprague-Dawley rat at 3 mg/kg, po; assay type: ADME, organism-based; settings: in vivo
[11] = Metabolic stability in human liver microsomes; assay type: ADME, Microsome; settings: read-out: Stability

IC50 [1]	Ki [2]	half-life [3] [h]	clearance [4] [mL/min/kg]	Vd [5] [L/kg]	bioavailability [6] [%]	microsomal CLint [7] [µL/min/mg]	bioavailability [10] [%]	microsomal CLint [11] [µL/min/mg]	Structure (SMILES)	Activity [8]	Activity [9]
10.4 nM (antagonist)	127 nM (antagonist)	2.5	24.8	4.64	13	216			O=C(C[C@@H](NS(=O)(=O)c1cccc(C(F)(F)F)c1)c1ccc(F)cc1)N[C@@H]1CCOc2cc(CN3CCCCC3)ccc21	Dose-dependent effect	Dose-dependent effect
			84.1			390	4	688	O=C(C[C@@H](NS(=O)(=O)c1ccc2ccccc2c1)c1ccccc1)N[C@@H]1CCOc2cc(CN3CCCCC3)ccc21		
